Compound activity from PubChem BioAssay.
Hits are enriched below; roughly 3.7% of the tested compounds scored in any of these assays.
Kir21 inh = inhibitors of mouse Kir2.1 inward-rectifier potassium channel; P35561; HEK293-Kir2.1, FluxOR thallium flux fluorescence; active compounds read low; B-score at 10 µM; 0.85% of 310,000 active; AID 1672;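 active = fluorescence ratio B-score at or below minus 3 SD of library scores, with starting-brightness B-score within 2 SD, cut at about -4.2 in these data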;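 note: channel flux triggered by added potassium and thallium sulfate stimulus; B-score of peak minus minimum fluorescence over baseline after thallium stimulus; more negative B-score means stronger Kir2.1 block with less thallium influx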
KCNK3 inh = human KCNK3 channel inhibition, primary screen; CHO-KCNK3 thallium flux, FluxOR fluorescence; active compounds read low; 0.84% of 340,000 active; B-score at 10 µM; O14649; AID 602410;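 active = B-score under library mean minus 4 SD, starting fluorescence ratio at most library mean plus 5 SD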;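 note: more negative B-score means stronger inhibition of thallium flux through KCNK3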
Target sequence (O14649 whole entry, looked up): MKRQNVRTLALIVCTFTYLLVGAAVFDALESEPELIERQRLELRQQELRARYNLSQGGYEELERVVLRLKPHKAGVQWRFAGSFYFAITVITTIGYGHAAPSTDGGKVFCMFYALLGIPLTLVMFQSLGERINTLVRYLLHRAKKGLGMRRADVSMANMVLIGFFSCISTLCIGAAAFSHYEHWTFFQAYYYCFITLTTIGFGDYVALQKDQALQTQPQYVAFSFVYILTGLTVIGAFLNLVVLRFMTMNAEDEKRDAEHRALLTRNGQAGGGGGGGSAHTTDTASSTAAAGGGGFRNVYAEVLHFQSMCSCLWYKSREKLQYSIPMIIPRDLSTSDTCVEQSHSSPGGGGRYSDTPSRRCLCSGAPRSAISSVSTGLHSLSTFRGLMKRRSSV
KCNQ1 block = human KCNQ1 channel inhibition. P51787. CHO-K1 KCNQ1, FluxOR thallium flux fluorescence; active compounds read high. B-score at 10 µM. 1.3% of 310,000 active;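 active = compounds whose thallium flux B-score, printed positive for inhibition, exceeds three library SD while starting fluorescence stays within three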;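 note: channel opened by potassium depolarization with thallium stimulus after 20 min compound exposure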
hERG rescue = shields human hERG channel from block by proarrhythmic agents. Q12809. activation (rescue from dofetilide block), less the hit threshold, % at 10 µM. AID 1511. 0.51% of 310,000 active. CHO-hERG, FluxOR thallium flux, dofetilide IC70 present;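 active = activation above the mean of controls blocked by dofetilide plus 5 SD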;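 note: thallium influx through hERG after potassium depolarization seen as dye fluorescence rise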
KCNQ1 pot = human KCNQ1 channel potentiation or activation. P51787. CHO-K1 KCNQ1, thallium flux FluxOR fluorescence; active compounds read high. B-score at 10 µM. 0.35% of 310,000 active. AID 2648;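 active = fluorescence ratio B-score, a plate-corrected score, at least three library SD, with initial intensity B-score within 5 SD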
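Schedule – 37 °C overnight plating, 90-min dark dye load, 20-min compound pretreatment · System – stable KCNQ1 CHO-K1 line · Probe or stimulus – thallium- and potassium-containing depolarizing buffer · Measured by – kinetic FluxOR fluorescence, 10 s baseline plus 110 s post-stimulus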
KCNK9 inh = human KCNK9 channel inhibition | 1.2% of 310,000 active | Q9NPC2 | B-score at 10 µM | AID 488922 | HEK293 KCNK9, FluxOR thallium flux fluorescence; active compounds read low;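 active = ratio B-score over 3 SD below the library mean, with starting fluorescence within 5 SD of its mean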;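 note: negative B-score means less thallium flux so channel inhibition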
Hits are given with their value; – = inactive; · = not tested or not shown.

SMILES | Kir21 inh | KCNK3 inh | KCNQ1 block | hERG rescue | KCNQ1 pot | KCNK9 inh
CCCCC1C(=O)N(c2ccccc2)N(c2ccc(O)cc2)C1=O (stereo not drawn) | · | -10.3 | · | · | · | ·
Cc1ccc(NC(=O)CN(C)S(=O)(=O)c2ccc(Br)s2)cc1F | – | – | – | – | – | –
Cn1c(=O)c([N+](=O)[O-])c(NCc2ccc3c(c2)OCO3)c2ccccc21 | – | – | – | – | – | –
Cn1c(=O)nc2n(Cc3ccccc3)c3ccccc3cc-2c1=O | – | – | – | – | 8 | –
CCC(=O)Nc1cc(-c2nn3c(C)nnc3s2)ccc1C | – | – | – | – | 8 | –
COC(=O)CSc1nc(N)c(C#N)c(-c2ccco2)c1C#N | – | – | – | – | – | –
Cc1ccc(/C=N/N(Cc2ccccc2)c2ccccc2)o1 | – | – | – | – | – | -6.8
CC(C)NC(=O)Nc1n[nH]c(Nc2ccc(Cl)cc2)n1 | – | – | – | 5.3 | – | –
Cc1ccc(C(=O)O)cc1N=Cc1cc(Br)cc(Br)c1O | – | – | – | – | – | –
Cc1cc(NS(=O)(=O)c2ccccc2)c(C)c(Cl)c1O | -5.81 | – | – | – | – | –
O=Cc1ccc(N2CCCC2)c(F)c1 | – | – | – | – | – | –
CN(CCCOc1ccccc1Br)Cc1ccccc1 | – | – | – | – | – | –
O=C(NC(=S)N1CCN(Cc2ccc3c(c2)OCO3)CC1)c1cccc(Br)c1 | – | – | – | 25.3 | 29 | –
C/C(=N\N(c1ccccc1)c1ccccc1)c1ccc(O)cc1 | -5.1 | – | – | – | – | –
Cc1c(N2C(=O)/C(=C\c3ccc(N(C)C)cc3)N(C)C2=S)c(=O)n(-c2ccccc2)n1C | · | – | · | · | · | ·
CCCC(=O)NC1=C(Cl)C(=O)c2ccccc2C1=O | · | -9.26 | · | · | · | ·
OC[C@H]1O[C@H](OC[C@H]2O[C@H](OC[C@H]3O[C@H](O[C@]4(CO)O[C@H](CO)[C@@H](O)[C@@H]4O)[C@H](O)[C@@H](O)[C@@H]3O)[C@H](O)[C@@H](O)[C@H]2O)[C@H](O)[C@@H](O)[C@H]1O | – | – | – | – | 32 | –
N#CCc1ccccc1C(=O)OCC(=O)N(Cc1ccccc1)Cc1ccccc1 | · | -9.37 | · | · | · | ·
O=C(NCc1ccc2c(c1)OCO2)c1ccc(CSCc2cccc(Cl)c2)o1 | – | – | – | – | – | -7.5
CC1CCCCC1NC(=O)CSc1nnnn1C (stereo not drawn) | · | – | · | · | · | ·
CCn1cc(CNC(=O)c2cccc([N+](=O)[O-])c2)c(C)n1 | – | – | – | – | – | –
O=[N+]([O-])c1cccc(/C=N/Nc2nc(N3CCOCC3)nc(N3CCOCC3)n2)c1 | – | – | – | – | – | –
C/C=C(\C)C(=O)OC1CC(C)(C)C[C@H]2C3=CC[C@@H]4[C@@]5(C)CCC(O[C@@H]6O[C@@H](C(=O)O)[C@@H](O)C(O[C@@H]7OC[C@H](O)[C@@H](O)[C@@H]7O[C@@H]7OC(CO)C(O)[C@@H](O)[C@@H]7O)C6O[C@@H]6OC(CO)C(O)C(O)C6O)[C@@](C)(CO)[C@@H]5CC[C@]4(C)[C@]3(C)CC(O)[C@@]12CO (stereo partly drawn) | · | – | · | · | · | ·
CCOC(=O)c1cc(NC(=O)Cc2ccc(S(=O)(=O)N3CCOCC3)s2)cc(C(=O)OCC)c1 | – | – | 7 | – | – | –
CN1CCN(C(c2ccccn2)c2cc(Cl)c3cccnc3c2O)CC1 (stereo not drawn) | – | – | – | – | – | –
SMILES | Kir21 inh | KCNK3 inh | KCNQ1 block | hERG rescue | KCNQ1 pot | KCNK9 inh
Cn1c(-c2ccccc2)cnc1NCc1ccc(F)cc1 | -4.9 | – | – | – | – | –
O=C(Nc1cccc(OCC(=O)N2CCOCC2)c1)c1cccc([N+](=O)[O-])c1 | – | – | – | – | – | –
Cn1c(N/N=C/c2c[nH]c3ccccc23)nc2ccccc21 | -5.2 | – | – | – | – | –
C#CCOCCOCCOCCNc1nc(N2CCN(C(=O)C([C@@H](C)CC)n3cc(C(N)CC(C)C)nn3)CC2)nc(N2CCN(C(=O)[C@H](CCC(=O)O)n3cc(C(N)Cc4ccc(O)cc4)nn3)CC2)n1 (stereo partly drawn) | – | – | – | – | – | –
COc1ccccc1OCCC(=O)NNC(=O)c1ccccc1F | · | – | · | · | · | ·
CC1=CC(C#N)(C#N)C(C#N)(C#N)C(c2ccccc2)N1 (stereo not drawn) | – | · | – | – | – | –
COc1ccc(-c2oc3cccnc3c2C#CC2(O)CCCCC2)cc1 | – | – | 6 | – | – | –
